Data: ChEMBL document CHEMBL1128377, “Novel inhibitors of potassium ion channels on human T lymphocytes” (J Med Chem, 1995)

Assays:
[1] = Inhibition of [3H]dofetilide binding to guinea pig cardiac potassium (K+) channels.; parameters: species or system Cavia porcellus
Method in brief: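 Radioligand binding of [3H]dofetilide to guinea pig cardiac myocytes, run by a previously published method. The IC50 is reported as the mean of at least two determinations.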

[2] = target: T1, Potassium voltage-gated channel subfamily A member 3 (Homo sapiens, UniProt P22001); test: Concentration inhibiting [125I]ChTX (charybdotoxin) binding to N-type potassium channel.
T1 sequence (P22001 whole entry): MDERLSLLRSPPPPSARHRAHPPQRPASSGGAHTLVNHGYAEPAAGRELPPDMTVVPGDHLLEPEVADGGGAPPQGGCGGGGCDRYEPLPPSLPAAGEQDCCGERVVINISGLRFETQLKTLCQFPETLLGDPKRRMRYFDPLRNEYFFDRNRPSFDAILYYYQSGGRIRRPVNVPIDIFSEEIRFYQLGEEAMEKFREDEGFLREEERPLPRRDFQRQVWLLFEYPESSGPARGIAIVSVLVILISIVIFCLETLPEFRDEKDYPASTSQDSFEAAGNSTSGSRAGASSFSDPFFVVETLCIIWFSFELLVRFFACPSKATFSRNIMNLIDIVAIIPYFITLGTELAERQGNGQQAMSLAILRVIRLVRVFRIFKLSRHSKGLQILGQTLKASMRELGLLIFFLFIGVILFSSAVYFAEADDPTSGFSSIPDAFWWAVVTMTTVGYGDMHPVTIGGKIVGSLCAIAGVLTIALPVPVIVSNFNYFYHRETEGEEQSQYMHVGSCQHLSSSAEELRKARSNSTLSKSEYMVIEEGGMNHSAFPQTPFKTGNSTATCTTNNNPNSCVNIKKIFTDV

[3] = target: T1, Potassium voltage-gated channel subfamily A member 3; test: Inhibition of outward potassium currents (IKn) in human T-lymphocyte N-type potassium channels.; format: functional
Method in brief: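 Whole-cell patch clamp held at -80 mV, with 150 ms steps to 30 mV once per minute and stabilization for >6 min. Test agent was perfused at one fixed concentration per cell for 6 min. The first pulse gave closed-channel block and the next gave open-channel block. Peak outward current was compared with predrug current as percent blocked. IC50 was fitted from n > 9 data points.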

[4] = Partition coefficient (logP) (HPLC); format: physicochemical; details: octanol/water
[5] = Acid dissociation constant was determined; format: ADME
Cavia porcellus [6] = species: Cavia porcellus; test: Inhibition of [3H]dofetilide binding to guinea pig cardiac myocytes potassium (K+) channels at 400 nM
Cavia porcellus [7] = species: Cavia porcellus; test: Inhibition of [3H]dofetilide binding to cardiac potassium (K+) channels at 400 nM

In the case of `Clc1ccc(/N=c2\ccn(Cc3ccccc3Cl)c3cc(Cl)ccc23)c(Cl)c1`, the IC50 [1] is reported as greater than 30000 nM, the IC50 [2] is reported as greater than 30000 nM and the IC50 [3] is reported as greater than 10000 nM.

In the case of `CNCCC/N=c1\ccn(Cc2cccc(Cl)c2)c2cc(Cl)ccc12`, the IC50 [2] is reported as greater than 30000 nM.

With `C[N+](C)(C)CCC/N=c1\ccn(Cc2ccccc2Cl)c2cc(Cl)ccc12` the IC50 [2] was greater than 30000 nM and the IC50 [3] was greater than 10000 nM.

`CCCCC/N=c1\ccn(Cc2ccccc2)c2cc(Cl)ccc12` showed an IC50 [1] of 1300 nM and an IC50 [3] of 250 nM.

`CCCCCC/N=c1\ccn(Cc2ccccc2)c2ccc(OC)cc12` showed an IC50 [1] of 680 nM, an IC50 [2] of 47 nM and an IC50 [3] of 267 nM.

`CCCCCCOc1cc[n+](Cc2ccccc2)c2cc(Cl)ccc12` showed a logP [4] of 3.62, an IC50 [2] of 828 nM and a pKa [5] of 11.2.

Compound `Clc1ccc(C/N=c2\ccn(Cc3ccccc3Cl)c3cc(Cl)ccc23)c(Cl)c1` has an IC50 [1] of 2380 nM, an IC50 [2] of 550 nM and an IC50 [3] of 259 nM.

`CCCCCCCC/N=c1\ccn(Cc2ccccc2)c2cc(Cl)ccc12` gave an IC50 [1] of 2400 nM, an IC50 [2] of 280 nM and an IC50 [3] of 351 nM.

Compound `CCCCCC/N=c1\ccn(Cc2ccc(Cl)c(Cl)c2)c2cc(Cl)ccc12` has an IC50 [1] greater than 3500 nM, a logP [4] of 4.64 and an IC50 [2] of 310 nM. For the same compound, the IC50 [3] was 231 nM and the pKa [5] was 11.5.

`CCCCCC/N=c1\ccn(Cc2ccc(Cl)cc2)c2cc(Cl)ccc12` showed an IC50 [1] of 3230 nM and an IC50 [2] of 100 nM.

For `CCN(CC)CC/N=c1\ccn(Cc2ccccc2Cl)c2cc(Cl)ccc12`, the IC50 [1] was 57 nM.

In the case of `CCCCCC/N=c1\ccn(Cc2ccccc2)c2ccccc12`, the IC50 [2] is reported as 164 nM and the IC50 [3] is reported as 1050 nM.

`CC(C)C/N=c1\ccn(Cc2ccccc2)c2cc(Cl)ccc12` showed an IC50 [1] of 2000 nM and an IC50 [2] of 206 nM.

`CCCCCC/N=c1\ccn(Cc2ccccc2)c2cc(Cl)ccc12` showed an IC50 [1] of 820 nM, an IC50 [2] of 32 nM and an IC50 [3] of 335 nM. For the same compound, the pKa [5] was 11.5.

`CCCCCCNc1cc[n+](-c2ccccc2)c2c(-c3ccccc3)cc(OC)cc12` gave a logP [4] of 3.73 and an IC50 [2] of 240 nM.

Work on `C/N=c1\ccn(Cc2ccccc2)c2cc(Cl)ccc12` yielded an IC50 [2] greater than 5000 nM and an inhibition (Cavia porcellus [6]) of 24%.

Work on `CCCCCCNc1cc[n+](-c2ccccc2)c2c(-c3ccccc3)cccc12` yielded a logP [4] of 3.89, an IC50 [2] of 930 nM and a pKa [5] of 9.58.

`CCCCC/N=c1\ccn(Cc2ccc(Cl)cc2)c2ccc(C(F)(F)F)cc12` gave an IC50 [1] of 140 nM, an IC50 [2] of 340 nM and an IC50 [3] of 213 nM.

With `CCCC/N=c1\ccn(Cc2ccccc2)c2cc(Cl)ccc12` the inhibition (Cavia porcellus [7]) was 24%, the IC50 [2] was 198 nM and the IC50 [3] was 2620 nM.

In the case of `CCCCC/N=c1\ccn(Cc2ccc(Cl)cc2)c2c(F)cccc12`, the IC50 [1] is reported as 310 nM.

With `CCCCCCC/N=c1\ccn(Cc2ccccc2)c2cc(Cl)ccc12` the IC50 [1] was 2500 nM, the IC50 [2] was 117 nM and the IC50 [3] was 249 nM.

Work on `CCCCC/N=c1\ccn(Cc2ccc(Cl)cc2)c2ccc(OC)cc12` yielded an IC50 [1] of 1990 nM.

For `CCCCC/N=c1\ccn(C2CCc3ccccc32)c2cc(Cl)ccc12` (stereo not given), the IC50 [1] was 870 nM and the IC50 [2] was 2300 nM.

With `Clc1ccc2/c(=N/C34CC5CC(CC(C5)C3)C4)ccn(Cc3ccccc3)c2c1` the IC50 [1] was 157 nM and the IC50 [2] was 1170 nM.

Work on `CC(C)CCCC(C)/N=c1\ccn(Cc2ccccc2)c2cc(Cl)ccc12` (stereo not given) yielded an IC50 [1] of 175 nM, an IC50 [2] of 817 nM and an IC50 [3] of 1680 nM.

Work on `CCCCCCNc1cc[n+](C)c2c(-c3ccccc3)cccc12` yielded an IC50 [1] of 223 nM, an IC50 [2] of 240 nM and an IC50 [3] of 602 nM.

With `N=c1ccn(Cc2ccccc2)c2cc(Cl)ccc12` the IC50 [2] was greater than 8000 nM.

Work on `CCCC/N=c1\ccn(CCCc2ccccc2)c2cc(Cl)ccc12` yielded a logP [4] of 3.82, an IC50 [2] of 471 nM and a pKa [5] of 11.4.

`O=C(O)CC/N=c1\ccn(Cc2ccccc2Cl)c2cc(Cl)ccc12` gave an IC50 [2] greater than 10000 nM.

`CCCCCC/N=c1\ccn(Cc2ccccc2Cl)c2cc(Cl)ccc12` showed an IC50 [1] of 780 nM, an IC50 [2] of 190 nM and an IC50 [3] of 216 nM.

Work on `CCCCC/N=c1\ccn(Cc2ccc(Cl)cc2)c2cc(C(F)(F)F)ccc12` yielded an IC50 [1] of 90 nM and an IC50 [2] of 239 nM.

With `CCCCCC/N=c1\ccn(Cc2ccc(OC)cc2)c2cc(Cl)ccc12` the IC50 [2] was 88 nM and the IC50 [3] was 329 nM.

Compound `CCCCCC/N=c1\ccn(Cc2ccccc2)c2c(OC)cccc12` has an IC50 [1] of 210 nM.

For `CCCCCCOc1ccc(Cc2ccccc2)c2ccccc12`, the IC50 [2] was greater than 5000 nM.

Compound `CCC/N=c1\ccn(Cc2ccccc2)c2cc(Cl)ccc12` has an IC50 [2] of 544 nM and an IC50 [3] of 3160 nM.
